Source: ChEMBL document CHEMBL4138318, “Discovery of 5-Cyano-6-phenylpyrimidin Derivatives Containing an Acylurea Moiety as Orally Bioavailable Reversal Agents against P-Glycoprotein-Mediated Mutidrug Resistance” (J Med Chem, 2018)

How the values were obtained:
[1] = biological target: ATP-dependent translocase ABCB1 (Homo sapiens, UniProt P08183); test: Inhibition of ABCB1 in human SW620/AD300 cells assessed as potentiation of paclitaxel-induced cytotoxicity by measuring fold reduction in paclitaxel IC50 at 2 uM after 72 hrs by MTT assay relative to paclitaxel alone; type: cell-based
Chain of ATP-dependent translocase ABCB1 (P08183 whole entry): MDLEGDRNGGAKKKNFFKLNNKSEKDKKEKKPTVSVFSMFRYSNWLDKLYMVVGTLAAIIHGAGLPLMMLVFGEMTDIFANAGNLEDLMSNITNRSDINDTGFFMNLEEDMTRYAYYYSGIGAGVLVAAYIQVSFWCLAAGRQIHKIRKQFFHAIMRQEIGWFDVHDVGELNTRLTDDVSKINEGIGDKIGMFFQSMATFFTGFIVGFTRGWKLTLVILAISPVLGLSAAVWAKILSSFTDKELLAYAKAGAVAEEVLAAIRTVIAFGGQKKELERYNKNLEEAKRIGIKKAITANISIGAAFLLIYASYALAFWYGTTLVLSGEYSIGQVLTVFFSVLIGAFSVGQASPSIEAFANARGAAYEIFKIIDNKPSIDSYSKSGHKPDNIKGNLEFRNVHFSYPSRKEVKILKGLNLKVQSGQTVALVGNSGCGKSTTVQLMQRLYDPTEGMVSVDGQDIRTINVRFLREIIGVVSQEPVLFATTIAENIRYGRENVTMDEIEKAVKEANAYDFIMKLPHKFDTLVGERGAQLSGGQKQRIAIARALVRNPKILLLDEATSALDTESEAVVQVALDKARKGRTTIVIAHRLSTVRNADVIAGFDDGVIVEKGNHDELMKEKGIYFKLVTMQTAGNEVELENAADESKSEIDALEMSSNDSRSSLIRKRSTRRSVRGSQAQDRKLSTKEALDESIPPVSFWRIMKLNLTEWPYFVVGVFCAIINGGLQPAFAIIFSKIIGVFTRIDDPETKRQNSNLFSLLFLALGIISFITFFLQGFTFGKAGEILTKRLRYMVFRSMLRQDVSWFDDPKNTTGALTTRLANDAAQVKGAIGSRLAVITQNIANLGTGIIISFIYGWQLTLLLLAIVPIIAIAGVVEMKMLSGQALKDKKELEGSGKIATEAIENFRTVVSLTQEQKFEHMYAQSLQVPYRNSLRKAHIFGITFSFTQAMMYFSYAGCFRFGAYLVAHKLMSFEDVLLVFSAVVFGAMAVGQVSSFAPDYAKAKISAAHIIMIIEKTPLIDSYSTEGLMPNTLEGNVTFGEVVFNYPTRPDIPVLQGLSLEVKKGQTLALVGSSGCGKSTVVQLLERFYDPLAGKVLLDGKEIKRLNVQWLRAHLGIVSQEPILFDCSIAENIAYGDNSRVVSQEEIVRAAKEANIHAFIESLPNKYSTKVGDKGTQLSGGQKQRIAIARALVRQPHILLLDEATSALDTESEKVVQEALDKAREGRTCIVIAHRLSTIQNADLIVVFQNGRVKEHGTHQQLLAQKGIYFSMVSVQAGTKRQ
How it was run: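 SW620/AD300 cells (~5×10^3/well) treated with graded paclitaxel with or without modulator (2 µM, or 0.5-2 µM in dose series; 0.1% DMSO solvent control) for 72 h; MTT (5 mg/mL stock) added 4 h, absorbance 490 nm. IC50 as mean ± SD of three independent runs; reversal fold = paclitaxel IC50 without/with modulator.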

[2] = Cytotoxicity against human SW620 cells assessed as survival at 2 uM after 72 hrs by MTT assay relative to control; type: cell-based, SW-620; settings: read-out: Survival
[3] = Cytotoxicity against human SW620/AD300 cells assessed as survival at 2 uM after 72 hrs by MTT assay relative to control; type: cell-based; settings: read-out: Survival

SMILES	fold change (FC) [1]	viability at 72 h, 2 µM [2] [%]	viability at 72 h, 2 µM [3] [%]
COc1cc(-c2nc(SCC(=O)NC(=O)Nc3ccccc3)nc(Nc3ccc(C(C)C)cc3)c2C#N)cc(OC)c1OC	25.07	> 90	> 90
Cc1ccc(Nc2nc(SCc3cn(CC(=O)NC(=O)Nc4ccccn4)nn3)nc(-c3ccc(C(C)C)cc3)c2C#N)cc1	6.86	> 90	> 90
Cc1cccc(Nc2nc(SCC(=O)NC(=O)Nc3ccccn3)nc(-c3ccc(C(C)C)cc3)c2C#N)c1	2.62	> 90	> 90
CC(C)c1ccc(-c2nc(SCC(=O)NC(=O)Nc3ccccn3)nc(Nc3cccc(C(F)(F)F)c3)c2C#N)cc1	37.04	> 90	> 90
COc1cc(-c2nc(SCc3cn(CC(=O)NC(=O)Nc4ccccn4)nn3)nc(Nc3ccc(C(C)C)cc3)c2C#N)cc(OC)c1OC	13.16	> 90	> 90
COc1ccccc1Nc1nc(SCc2cn(CC(=O)NC(=O)Nc3ccccn3)nn2)nc(-c2ccc(C)cc2)c1C#N	10.71	> 90	> 90
Cc1ccc(-c2nc(SCc3cn(CC(=O)NC(=O)Nc4ccccn4)nn3)nc(Nc3cccc(Cl)c3)c2C#N)cc1	13.42	> 90	> 90
N#Cc1c(Nc2ccc(Cl)cc2)nc(SCC(=O)NC(=O)Nc2ccccn2)nc1-c1ccc(F)c(F)c1	3.5	> 90	> 90
Cc1ccc(Nc2nc(SCC(=O)NC(=O)Nc3ccccn3)nc(-c3ccccc3)c2C#N)cc1	1.67	> 90	> 90
CC(C)c1ccc(-c2nc(SCc3cn(CC(=O)NC(=O)Nc4ccccn4)nn3)nc(Nc3ccccc3F)c2C#N)cc1	2.74	> 90	> 90
Cc1ccc(Nc2nc(SCC(=O)NC(=O)Nc3ccccn3)nc(-c3ccc(C(C)C)cc3)c2C#N)cc1	1.64	> 90	> 90
N#Cc1c(Nc2ccccc2Cl)nc(SCC(=O)NC(=O)Nc2ccccn2)nc1-c1ccc(F)c(F)c1	14.24	> 90	> 90
COc1cc(-c2nc(SCC(=O)NC(=O)Nc3ccccc3)nc(Nc3cccc([N+](=O)[O-])c3)c2C#N)cc(OC)c1OC	21.04	> 90	> 90
Cc1ccc(-c2nc(SCC(=O)NC(=O)Nc3ccccn3)nc(Nc3cccc(C(F)(F)F)c3)c2C#N)cc1	6.06	> 90	> 90
COc1cc(-c2nc(SCc3ccccc3)nc(Nc3ccc(Cl)cc3)c2C#N)cc(OC)c1OC	1.24	> 90	> 90
COc1ccc(Nc2nc(SCC(=O)NC(=O)Nc3ccccn3)nc(-c3ccc(C(C)C)cc3)c2C#N)cc1	2.17	> 90	> 90
COc1cc(-c2nc(SCC(=O)NC(=O)Nc3ccccn3)nc(Nc3ccc(Cl)cc3)c2C#N)cc(OC)c1OC	12.61	> 90	> 90
COc1ccccc1Nc1nc(SCC(=O)NC(=O)Nc2ccccc2)nc(-c2cc(OC)c(OC)c(OC)c2)c1C#N	3.66	> 90	> 90
COc1ccc(Nc2nc(SCc3cn(CC(=O)NC(=O)Nc4ccccn4)nn3)nc(-c3ccc(C)cc3)c2C#N)cc1	1.18	> 90	> 90
CC(C)c1ccc(-c2nc(SCc3cn(CC(=O)NC(=O)Nc4ccccn4)nn3)nc(Nc3cccc([N+](=O)[O-])c3)c2C#N)cc1	2.99	> 90	> 90
Cc1ccc(-c2nc(SCc3cn(CC(=O)NC(=O)Nc4ccccn4)nn3)nc(Nc3cccc(C(F)(F)F)c3)c2C#N)cc1	1.88	> 90	> 90
COc1cc(-c2nc(SCC(=O)Nc3ccccn3)nc(Nc3cccc(Cl)c3)c2C#N)cc(OC)c1OC	5.51	> 90	> 90
Cc1ccc(Nc2nc(SCc3cn(Cc4ccccc4Cl)nn3)nc(-c3ccc(Br)cc3)c2C#N)cc1	3.39	–	–
COc1cc(-c2nc(SCC(=O)NC(=O)Nc3ccccc3)nc(Nc3ccc(F)cc3)c2C#N)cc(OC)c1OC	25.37	> 90	> 90
COc1ccccc1Nc1nc(SCc2cn(CC(=O)NC(=O)Nc3ccccn3)nn2)nc(-c2ccc(C(C)C)cc2)c1C#N	10.18	> 90	> 90

SMILES	fold change (FC) [1]	viability at 72 h, 2 µM [2] [%]	viability at 72 h, 2 µM [3] [%]
Cc1ccccc1Nc1nc(SCc2cn(CC(=O)NC(=O)Nc3ccccn3)nn2)nc(-c2ccc(C(C)C)cc2)c1C#N	4.69	> 90	> 90
COc1cc(-c2nc(SCc3cn(CC(=O)NC(=O)Nc4ccccn4)nn3)nc(Nc3ccc(Cl)cc3)c2C#N)cc(OC)c1OC	1.71	> 90	> 90
Cc1ccc(Nc2nc(SCc3cn(CC(=O)NC(=O)Nc4ccccn4)nn3)nc(-c3ccc(Br)cc3)c2C#N)cc1	1.41	> 90	> 90
CC(C)c1ccc(Nc2nc(SCc3cn(CC(=O)NC(=O)Nc4ccccn4)nn3)nc(-c3ccc(Br)cc3)c2C#N)cc1	1.7	> 90	> 90
COc1cc(-c2nc(SCc3cn(Cc4ccccc4Cl)nn3)nc(Nc3ccc(C)cc3)c2C#N)cc(OC)c1OC	27.54	–	–
CC(C)c1ccc(-c2nc(SCc3cn(CC(=O)NC(=O)Nc4ccccn4)nn3)nc(Nc3ccccc3O)c2C#N)cc1	13.64	> 90	> 90
N#Cc1c(Nc2cccc(C(F)(F)F)c2)nc(SCC(=O)NC(=O)Nc2ccccn2)nc1-c1ccc(F)c(F)c1	3.11	> 90	> 90
COc1cc(-c2nc(SCC(=O)NC(=O)Nc3ccccn3)nc(Nc3cccc([N+](=O)[O-])c3)c2C#N)cc(OC)c1OC	82.08	> 90	> 90
CC(C)c1ccc(-c2nc(SCc3cn(CC(=O)NC(=O)Nc4ccccn4)nn3)nc(Nc3ccccc3Cl)c2C#N)cc1	4.75	> 90	> 90
Cc1ccc(Nc2nc(SCc3cn(CC(=O)NC(=O)Nc4ccccn4)nn3)nc(-c3ccc(C)cc3)c2C#N)cc1	17.37	> 90	> 90
COc1ccc(Nc2nc(SCc3cn(CC(=O)NC(=O)Nc4ccccn4)nn3)nc(-c3ccc(C(C)C)cc3)c2C#N)cc1	6.3	> 90	> 90
Cc1ccc(Nc2nc(SCc3cn(Cc4ccccc4Cl)nn3)nc(-c3ccc(C)cc3)c2C#N)cc1	21.69	–	–
N#Cc1c(Nc2cccc(C(F)(F)F)c2)nc(SCC(=O)NC(=O)Nc2ccccn2)nc1-c1ccc(Cl)cc1	2.86	> 90	> 90
CC(C)c1ccc(-c2nc(SCc3cn(CC(=O)NC(=O)Nc4ccccn4)nn3)nc(Nc3cccc(Cl)c3)c2C#N)cc1	2.71	> 90	> 90
COc1cc(-c2nc(SCc3cn(CC(=O)NC(=O)Nc4ccccn4)nn3)nc(Nc3ccc(C)cc3)c2C#N)cc(OC)c1OC	6.23	> 90	> 90
COc1cc(-c2nc(SCc3ccccc3)nc(Nc3cccc(Cl)c3)c2C#N)cc(OC)c1OC	1.05	> 90	> 90
COc1cc(-c2nc(SCC(=O)NC(=O)Nc3ccccn3)nc(Nc3ccc(C(F)(F)F)cc3)c2C#N)cc(OC)c1OC	3.56	> 90	> 90
CC(C)c1ccc(Nc2nc(SCc3cn(CC(=O)NC(=O)Nc4ccccn4)nn3)nc(-c3ccc(C(C)C)cc3)c2C#N)cc1	9.49	> 90	> 90
Cc1ccccc1Nc1nc(SCc2cn(Cc3ccc(Cl)cc3)nn2)nc(-c2ccccc2)c1C#N	116	–	–
N#Cc1c(Nc2cccc(C(F)(F)F)c2)nc(SCc2cn(CC(=O)NC(=O)Nc3ccccn3)nn2)nc1-c1ccc(Br)cc1	2.4	> 90	> 90
Cc1ccc(-c2nc(SCc3cn(CC(=O)NC(=O)Nc4ccccn4)nn3)nc(Nc3ccc(C(C)C)cc3)c2C#N)cc1	1.18	> 90	> 90
COc1cc(-c2nc(SCc3cn(CC(=O)NC(=O)Nc4ccccn4)nn3)nc(Nc3cccc(Cl)c3)c2C#N)cc(OC)c1OC	1.37	> 90	> 90
CC(C)c1ccc(-c2nc(SCc3cn(CC(=O)NC(=O)Nc4ccccn4)nn3)nc(Nc3ccc(Cl)cc3)c2C#N)cc1	1.66	> 90	> 90
Cc1ccc(Nc2nc(SCc3cn(Cc4ccccc4Cl)nn3)nc(-c3ccc(C(C)C)cc3)c2C#N)cc1	46	–	–
